Measurements from ChEMBL document CHEMBL4118251 (J Med Chem, 2018).
Peptide text beside a SMILES is read from it.

Tests used:
[1] = target: T1, Glucagon-like peptide 1 receptor (Homo sapiens, UniProt P43220); assay: Displacement of [125I]GLP-1 from human GLP1R expressed in HEK293 cell membranes after 180 mins by microbeta counting method
In short: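 Membranes from HEK-293 cells expressing human GLP-1 receptor (1 μg protein/well) were coated on WGA SPA beads. […] The buffer was HEPES pH 7.4 with EDTA, NaCl, MgCl2, CaCl2, protease inhibitors and 0.1% BSA. Plates were read after a 180 min delay.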

[2] = target: T1, Glucagon-like peptide 1 receptor; assay: Agonist activity at human GLP1R expressed in HEK293 cells assessed as cAMP accumulation after 30 mins by HTRF assay; format: functional, cell-based
Glucagon receptor = Glucagon receptor (Homo sapiens, UniProt P47871); assay: Agonist activity at human glucagon receptor expressed in HEK293 cells assessed as cAMP accumulation after 30 mins by HTRF assay; format: functional, cell-based
Sequence of Glucagon receptor (P47871 whole entry): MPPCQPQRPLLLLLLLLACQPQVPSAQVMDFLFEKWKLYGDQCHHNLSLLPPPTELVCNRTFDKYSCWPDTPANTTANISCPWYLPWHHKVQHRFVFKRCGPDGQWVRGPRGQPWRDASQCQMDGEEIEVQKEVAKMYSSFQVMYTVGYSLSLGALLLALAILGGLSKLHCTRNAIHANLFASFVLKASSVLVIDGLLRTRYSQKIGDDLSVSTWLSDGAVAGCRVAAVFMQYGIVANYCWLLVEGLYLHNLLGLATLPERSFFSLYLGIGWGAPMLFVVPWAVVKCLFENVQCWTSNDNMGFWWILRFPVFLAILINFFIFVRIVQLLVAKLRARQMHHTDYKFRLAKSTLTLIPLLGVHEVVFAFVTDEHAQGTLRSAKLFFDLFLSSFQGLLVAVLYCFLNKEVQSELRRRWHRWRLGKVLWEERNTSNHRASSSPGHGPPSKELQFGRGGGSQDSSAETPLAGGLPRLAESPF

[3] = target: T2, Gastric inhibitory polypeptide receptor (Homo sapiens, UniProt P48546); assay: Agonist activity at human GIP receptor expressed in HEK293 cells assessed as cAMP accumulation after 30 mins by HTRF assay; format: functional, cell-based
T2 sequence (P48546 whole entry): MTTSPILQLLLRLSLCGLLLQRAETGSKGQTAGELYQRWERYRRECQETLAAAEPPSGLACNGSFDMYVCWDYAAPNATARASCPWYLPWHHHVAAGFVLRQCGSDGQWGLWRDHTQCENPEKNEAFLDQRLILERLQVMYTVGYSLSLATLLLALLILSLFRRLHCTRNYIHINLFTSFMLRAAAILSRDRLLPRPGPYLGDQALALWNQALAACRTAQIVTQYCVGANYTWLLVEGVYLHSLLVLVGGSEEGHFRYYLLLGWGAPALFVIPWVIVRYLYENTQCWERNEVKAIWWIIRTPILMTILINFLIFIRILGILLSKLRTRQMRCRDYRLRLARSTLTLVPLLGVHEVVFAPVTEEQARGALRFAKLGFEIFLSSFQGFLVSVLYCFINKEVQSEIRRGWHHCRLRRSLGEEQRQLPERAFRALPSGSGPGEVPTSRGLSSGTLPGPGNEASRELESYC

Homo sapiens [4] = species: Homo sapiens; assay: Selectivity ratio of EC50 for human glucagon receptor expressed in HEK293 cells to EC50 for human GLP1R expressed in HEK293 cells; format: cell-based
In short: (§1)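 HEK293 lines stably expressing human or monkey receptor were detached with accutase. Cells were resuspended at 400 000 cells/mL in HBSS/20 mM HEPES/0.1% BSA/2 mM IBMX and exposed to peptide for 30 min at room temperature. cAMP was read by HTRF (665/620 nm) after 1 h lysis.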

[5] = Solubility in pH 4.5 acetate buffer at 10 mg/ml after 2 hrs by UPLC-UV analysis; format: physicochemical
In short: (§2)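 Buffers were 100 mM sodium acetate pH 4.5 or 100 mM sodium phosphate pH 7.4, with or without 0.5% phenol. Solid peptide was dispersed at 10 mg/mL, with content corrected by UPLC-MS and ion chromatography, and gently agitated for 2 h. After centrifugation (15 min, 3000 rcf), the supernatant was diluted 1:10 and quantified by UPLC-UV against a DMSO standard curve.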

[6] = Solubility in pH 4.5 acetate buffer at 10 mg/ml after 2 hrs in presence of 0.5% phenol by UPLC-UV analysis; format: physicochemical; in short: as §2
[7] = Solubility in pH 4.5 phosphate buffer at 10 mg/ml after 2 hrs in presence of 0.5% phenol by UPLC-UV analysis; format: physicochemical
[8] = Solubility in pH 4.5 acetate buffer at 10 mg/ml after 2 hrs by UPLC-UV analysis
Homo sapiens [9] = species: Homo sapiens; assay: Selectivity ratio of EC50 for human GIP receptor expressed in HEK293 cells to EC50 for human GLP1R expressed in HEK293 cells; format: cell-based; in short: as §1

T1 sequence (P43220 whole entry): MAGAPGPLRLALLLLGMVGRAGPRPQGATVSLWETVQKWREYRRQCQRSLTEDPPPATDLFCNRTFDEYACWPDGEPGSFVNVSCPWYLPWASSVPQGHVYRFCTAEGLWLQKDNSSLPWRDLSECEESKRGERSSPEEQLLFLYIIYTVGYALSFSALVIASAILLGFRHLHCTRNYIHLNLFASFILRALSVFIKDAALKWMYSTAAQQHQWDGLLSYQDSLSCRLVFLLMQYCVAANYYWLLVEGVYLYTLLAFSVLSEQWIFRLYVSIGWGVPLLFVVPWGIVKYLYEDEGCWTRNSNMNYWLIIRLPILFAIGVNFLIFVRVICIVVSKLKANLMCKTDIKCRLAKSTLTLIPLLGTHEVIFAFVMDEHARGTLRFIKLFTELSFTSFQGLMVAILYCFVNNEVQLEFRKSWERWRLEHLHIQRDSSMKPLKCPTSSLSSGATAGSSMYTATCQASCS

SMILES	IC50 [1] [nM]	EC50 [2] [nM]	EC50 (Glucagon receptor) [nM]	EC50 [3] [nM]	Ratio EC50 (Homo sapiens [4])	solubility at 2 h [5] [µg/mL]	solubility at 2 h [6] [µg/mL]	solubility at 2 h [7] [µg/mL]	solubility at 2 h [8] [µg/mL]	Ratio EC50 (Homo sapiens [9])
CC[C@H](C)[C@H](NC(=O)[C@H](Cc1ccccc1)NC(=O)[C@H](CC(C)C)NC(=O)[C@H](CCCCN)NC(=O)[C@H](C)NC(=O)[C@H](CCCNC(=N)N)NC(=O)[C@H](CCC(N)=O)NC(=O)[C@H](CCC(=O)O)NC(=O)[C@H](CC(=O)O)NC(=O)[C@H](CC(C)C)NC(=O)[C@H](CCC(N)=O)NC(=O)[C@H](CCCCN)NC(=O)[C@H](CO)NC(=O)[C@H](CC(C)C)NC(=O)[C@H](CC(=O)O)NC(=O)[C@H](CO)NC(=O)[C@@H](NC(=O)[C@H](Cc1ccccc1)NC(=O)[C@@H](NC(=O)CNC(=O)[C@H](CCC(N)=O)NC(=O)C(C)(C)NC(=O)[C@@H](N)Cc1cnc[nH]1)[C@@H](C)O)[C@@H](C)O)C(=O)N[C@@H](CCC(=O)O)C(=O)N[C@@H](Cc1c[nH]c2ccccc12)C(=O)N[C@@H](CC(C)C)C(=O)NC(C)(C)C(=O)N[C@@H](C)C(=O)NCC(=O)NCC(=O)N1CCC[C@H]1C(=O)N[C@@H](CO)C(=O)N[C@@H](CO)C(=O)NCC(=O)N[C@@H](C)C(=O)N1CCC[C@H]1C(=O)N1CCC[C@H]1C(=O)N1CCC[C@H]1C(=O)N[C@@H](CO)C(N)=O	26									
CCCCCCCCCCCCCCCCC(=O)N[C@@H](CCC(=O)N[C@@H](CCC(=O)NCCCC[C@H](NC(=O)[C@H](CCC(N)=O)NC(=O)[C@H](CCCCN)NC(=O)[C@H](CO)NC(=O)[C@H](CC(C)C)NC(=O)[C@H](CC(=O)O)NC(=O)[C@H](CO)NC(=O)[C@@H](NC(=O)[C@H](Cc1ccccc1)NC(=O)[C@@H](NC(=O)CNC(=O)[C@H](CCC(N)=O)NC(=O)C(C)(C)NC(=O)[C@@H](N)Cc1cnc[nH]1)[C@@H](C)O)[C@@H](C)O)C(=O)N[C@@H](CC(=O)O)C(=O)N[C@@H](CCC(=O)O)C(=O)N[C@@H](CCC(N)=O)C(=O)N[C@@H](CCCNC(=N)N)C(=O)N[C@@H](C)C(=O)N[C@@H](CCCCN)C(=O)N[C@@H](CC(C)C)C(=O)N[C@@H](Cc1ccccc1)C(=O)N[C@H](C(=O)N[C@@H](CCC(=O)O)C(=O)N[C@@H](Cc1c[nH]c2ccccc12)C(=O)N[C@@H](CC(C)C)C(=O)NC(C)(C)C(=O)N[C@@H](C)C(=O)NCC(=O)NCC(=O)N1CCC[C@H]1C(=O)N[C@@H](CO)C(=O)N[C@@H](CO)C(=O)NCC(=O)N[C@@H](C)C(=O)N1CCC[C@H]1C(=O)N1CCC[C@H]1C(=O)N1CCC[C@H]1C(=O)N[C@@H](CO)C(N)=O)[C@@H](C)CC)C(=O)O)C(=O)O		0.0022	0.0276	2.03	13	≥ 10000	1200	≥ 10000	≥ 10000	
CC[C@H](C)[C@H](NC(=O)[C@H](Cc1ccccc1)NC(=O)[C@H](CC(C)C)NC(=O)[C@H](CCCCN)NC(=O)[C@H](C)NC(=O)[C@H](CS)NC(=O)[C@H](CCC(N)=O)NC(=O)[C@H](CCC(=O)O)NC(=O)[C@H](CC(=O)O)NC(=O)[C@H](CC(C)C)NC(=O)[C@H](CCC(N)=O)NC(=O)[C@H](CCCCN)NC(=O)[C@H](CO)NC(=O)[C@H](CC(C)C)NC(=O)[C@@H](N)CC(=O)O)C(=O)N[C@@H](CCC(=O)O)C(=O)N[C@@H](Cc1c[nH]c2ccccc12)C(=O)N[C@@H](CC(C)C)C(=O)N[C@@H](C)C(=O)N[C@@H](C)C(=O)NCC(=O)NCC(=O)N1CCC[C@H]1C(=O)N[C@@H](CO)C(=O)N[C@@H](CO)C(=O)NCC(=O)N[C@@H](C)C(=O)N1CCC[C@H]1C(=O)N1CCC[C@H]1C(=O)N1CCC[C@H]1C(=O)N[C@@H](CS)C(N)=O (H-DLSKQLDEQCAKLFIEWLAAGGPSSGAPPPC-NH2)	1130			> 100000						
CCCCCCCCCCCCCCCCCCC(=O)N[C@@H](CCC(=O)NCCCC[C@H](NC(=O)[C@H](CCC(N)=O)NC(=O)[C@H](CCCCN)NC(=O)[C@H](CO)NC(=O)[C@H](CC(C)C)NC(=O)[C@H](CC(=O)O)NC(=O)[C@H](CO)NC(=O)[C@@H](NC(=O)[C@H](Cc1ccccc1)NC(=O)[C@@H](NC(=O)CNC(=O)[C@H](CCC(N)=O)NC(=O)C(C)(C)NC(=O)[C@@H](N)Cc1cnc[nH]1)[C@@H](C)O)[C@@H](C)O)C(=O)N[C@@H](CC(=O)O)C(=O)N[C@@H](CCC(=O)O)C(=O)N[C@@H](CCC(N)=O)C(=O)N[C@@H](CCCNC(=N)N)C(=O)N[C@@H](C)C(=O)N[C@@H](CCCCN)C(=O)N[C@@H](CC(C)C)C(=O)N[C@@H](Cc1ccccc1)C(=O)N[C@H](C(=O)N[C@@H](CCC(=O)O)C(=O)N[C@@H](Cc1c[nH]c2ccccc12)C(=O)N[C@@H](CC(C)C)C(=O)NC(C)(C)C(=O)N[C@@H](C)C(=O)NCC(=O)NCC(=O)N1CCC[C@H]1C(=O)N[C@@H](CO)C(=O)N[C@@H](CO)C(=O)NCC(=O)N[C@@H](C)C(=O)N1CCC[C@H]1C(=O)N1CCC[C@H]1C(=O)N1CCC[C@H]1C(=O)N[C@@H](CO)C(N)=O)[C@@H](C)CC)C(=O)O		0.0014	0.0067	0.102	5					73
